Test results reported in ChEMBL document CHEMBL1125042, “Hypolipidemic activity of rifamycin derivatives” (J Med Chem, 1990).
In brackets after ≈: the same amount, converted by molar mass.

Assays:
Rattus norvegicus [1] = assay: Tested for hypolipidemic activity in male rats, cholesterol was determined in serum at 10 mg/kg; format: functional
Method in brief: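 Groups of eight male Wistar rats (200–230 g) dosed orally in PEG 400, either daily for 7 days (killed 24 h after the last dose) or for 4 days with a second dose on day 4 (killed 16 h later). Fasted 16 h. Paired sera pooled, lipoproteins separated by ultracentrifugation (1.006 and 1.040 g/cm³), HDL taken as the infranatant. Cholesterol measured enzymatically; % vs vehicle, mean ± SEM of four pools.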

Rattus norvegicus [2] = assay: Hypolipidemic activity was determined in male rats, and high-density lipoprotein level was determined at 10 mg/kg; format: functional
Method in brief: (§1)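 Male Wistar rats (200–230 g), eight per group, were dosed orally in PEG 400 at 8 a.m. for 4 days, plus a second dose at 4 p.m. on day 4. Rats were fasted 16 h and killed 16 h after the last dose. Sera from pairs of rats were pooled. LDL (up to 1.040 g/cm³) was separated by ultracentrifugation and the HDL infranatant taken. Cholesterol was measured enzymatically. Results are % versus vehicle control, mean ± SEM of four pools, Student's t test.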

Rattus norvegicus [3] = assay: Hypolipidemic activity was determined in male rats, and low-density lipoprotein level was determined at 10 mg/kg; format: functional; method in brief: as §1
[4] = Inhibitory activity against RNA polymerase was determined; design: species or system Escherichia coli
Method in brief: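 E. coli DNA-dependent RNA polymerase inhibition measured in vitro on ether-extracted, permeabilized E. coli cells.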

Rattus norvegicus [5] = assay: Hypolipidemic activity was determined by measuring the % serum HDL in hypercholesterolemic RICO rat at a dose of 10 mg/kg; format: functional, organism-based; design: dose 10 mg/kg
Method in brief: (§2)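 Genetically hypercholesterolemic RICO rats (Tif:RAI,f,SPF) were dosed orally for 7 days. Sera were collected after a 16 h fast and pooled in pairs. LDL (1.006–1.040 g/cm³) and HDL infranatant were separated by ultracentrifugation. Cholesterol and triglycerides were measured enzymatically. Results are % change versus vehicle control, mean ± SEM of four pools.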

Rattus norvegicus [6] = assay: Hypolipidemic activity was determined by measuring the % serum HDL in hypercholesterolemic RICO rat at a dose of 3 mg/kg; format: functional, organism-based; design: dose 3 mg/kg; method in brief: as §2
Rattus norvegicus [7] = assay: Hypolipidemic activity was determined by measuring the % serum HDL in hypercholesterolemic RICO rat at a dose of 30 mg/kg; format: functional, organism-based; design: dose 30 mg/kg; method in brief: as §2
Rattus norvegicus [8] = assay: Hypolipidemic activity was determined by measuring the % serum HDL in normal rat at a dose of 1 mg/kg; format: functional, organism-based; design: dose 1 mg/kg
Method in brief: (§3)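 Normal male Wistar rats (200–230 g), eight per group, were dosed orally in PEG 400 once daily for 7 days. They were fasted 16 h and killed 24 h after the last dose. Serum from pairs was pooled and LDL/HDL fractions were ultracentrifuged. Cholesterol and triglycerides were measured enzymatically. Results are % versus vehicle control, mean ± SEM of four pools, Student's t test.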

Rattus norvegicus [9] = assay: Hypolipidemic activity was determined by measuring the % serum HDL in normal rat at a dose of 3 mg/kg; format: functional, organism-based; design: dose 3 mg/kg; method in brief: as §3
Rattus norvegicus [10] = assay: Hypolipidemic activity was determined by measuring the % serum HDL in normal rat at a dose of 30 mg/kg; format: functional, organism-based; design: dose 30 mg/kg; method in brief: as §3
Rattus norvegicus [11] = assay: Hypolipidemic activity was determined by measuring the % serum HDL-cholesterol in normal rat at the specified dose of 10 mg/kg; format: functional, organism-based; design: dose 10 mg/kg
Method in brief: (§4)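 Male Wistar rats (200–230 g, n=8 per group) were given oral doses in PEG 400 and fasted 16 h before being killed under pentothal. Paired sera were pooled with 0.05% EDTA and 0.01% thimerosal, and LDL/HDL were separated by ultracentrifugation. Cholesterol was measured enzymatically. Results are % versus vehicle control, mean ± SEM of four serum pools, Student's t test.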

Rattus norvegicus [12] = assay: Hypolipidemic activity was determined by measuring the % serum HDL-cholesterol in normal rat at the specified dose of 30 mg/kg; format: functional, organism-based; design: dose 30 mg/kg; method in brief: as §4
Rattus norvegicus [13] = assay: Hypolipidemic activity was determined by measuring the % serum cholesterol in hypercholesterolemic RICO rat at a dose of 10 mg/kg; format: functional, organism-based; design: dose 10 mg/kg; method in brief: as §2
Rattus norvegicus [14] = assay: Hypolipidemic activity was determined by measuring the % serum cholesterol in hypercholesterolemic RICO rat at a dose of 3 mg/kg; format: functional, organism-based; design: dose 3 mg/kg; method in brief: as §2
Rattus norvegicus [15] = assay: Hypolipidemic activity was determined by measuring the % serum cholesterol in hypercholesterolemic RICO rat at a dose of 30 mg/kg; format: functional, organism-based; design: dose 30 mg/kg; method in brief: as §2
Rattus norvegicus [16] = assay: Hypolipidemic activity was determined by measuring the % serum cholesterol in normal rat at a dose of 1 mg/kg; format: functional, organism-based; design: dose 1 mg/kg; method in brief: as §3
Rattus norvegicus [17] = assay: Hypolipidemic activity was determined by measuring the % serum cholesterol in normal rat at a dose of 10 mg/kg; format: functional, organism-based; design: dose 10 mg/kg; method in brief: as §3
Rattus norvegicus [18] = assay: Hypolipidemic activity was determined by measuring the % serum cholesterol in normal rat at a dose of 3 mg/kg; format: functional, organism-based; design: dose 3 mg/kg; method in brief: as §3
Rattus norvegicus [19] = assay: Hypolipidemic activity was determined by measuring the % serum cholesterol in normal rat at a dose of 30 mg/kg; format: functional, organism-based; design: dose 30 mg/kg; method in brief: as §3
Rattus norvegicus [20] = assay: Hypolipidemic activity was determined by measuring the % serum cholesterol in rat at the specified dose of 10 mg/kg; format: functional, organism-based; design: dose 10 mg/kg; method in brief: as §4
Rattus norvegicus [21] = assay: Hypolipidemic activity was determined by measuring the % serum cholesterol in rat at the specified dose of 30 mg/kg; format: functional, organism-based; design: dose 30 mg/kg; method in brief: as §4
Rattus norvegicus [22] = assay: Hypolipidemic activity was determined by measuring the % serum LDL-cholesterol in hypercholesterolemic RICO rat at a dose of 10 mg/kg; format: functional, organism-based; design: dose 10 mg/kg; method in brief: as §2
Rattus norvegicus [23] = assay: Hypolipidemic activity was determined by measuring the % serum LDL-cholesterol in hypercholesterolemic RICO rat at a dose of 3 mg/kg; format: functional, organism-based; design: dose 3 mg/kg; method in brief: as §2
Rattus norvegicus [24] = assay: Hypolipidemic activity was determined by measuring the % serum LDL-cholesterol in hypercholesterolemic RICO rat at a dose of 30 mg/kg; format: functional, organism-based; design: dose 30 mg/kg; method in brief: as §2
Rattus norvegicus [25] = assay: Hypolipidemic activity was determined by measuring the % serum LDL in normal rat at a dose of 1 mg/kg; format: functional, organism-based; design: dose 1 mg/kg; method in brief: as §3
Rattus norvegicus [26] = assay: Hypolipidemic activity was determined by measuring the % serum LDL in normal rat at a dose of 10 mg/kg; format: functional, organism-based; design: dose 10 mg/kg; method in brief: as §3
Rattus norvegicus [27] = assay: Hypolipidemic activity was determined by measuring the % serum LDL in normal rat at a dose of 3 mg/kg; format: functional, organism-based; design: dose 3 mg/kg; method in brief: as §3
Rattus norvegicus [28] = assay: Hypolipidemic activity was determined by measuring the % serum LDL in normal rat at a dose of 30 mg/kg; format: functional, organism-based; design: dose 30 mg/kg; method in brief: as §3
Rattus norvegicus [29] = assay: Hypolipidemic activity was determined by measuring the % serum triglycerides in normal rat at a dose of 3 mg/kg; format: functional, organism-based; design: dose 3 mg/kg; method in brief: as §3
Rattus norvegicus [30] = assay: Hypolipidemic activity was determined by measuring the % serum triglycerides in normal rat at a dose of 30 mg/kg; format: functional, organism-based; design: dose 30 mg/kg; method in brief: as §3
Rattus norvegicus [31] = assay: Hypolipidemic activity was determined by measuring the % serum LDL-cholesterol in normal rat at the specified dose of 30 mg/kg; format: functional, organism-based; design: dose 30 mg/kg; method in brief: as §4
Rattus norvegicus [32] = assay: Hypolipidemic activity was determined by measuring the % serum triglycerides in hypercholesterolemic RICO rat at a dose of 10 mg/kg; format: functional, organism-based; design: dose 10 mg/kg; method in brief: as §2
Rattus norvegicus [33] = assay: Hypolipidemic activity was determined by measuring the % serum triglycerides in hypercholesterolemic RICO rat at a dose of 3 mg/kg; format: functional, organism-based; design: dose 3 mg/kg; method in brief: as §2
Rattus norvegicus [34] = assay: Hypolipidemic activity was determined by measuring the % serum triglycerides in hypercholesterolemic RICO rat at a dose of 30 mg/kg; format: functional, organism-based; design: dose 30 mg/kg; method in brief: as §2
Rattus norvegicus [35] = assay: Hypolipidemic activity was determined by measuring the % serum LDL-cholesterol in normal rat at the specified dose of 10 mg/kg; format: functional, organism-based; design: dose 10 mg/kg; method in brief: as §4
Rattus norvegicus [36] = assay: Hypolipidemic activity was determined by measuring the % serum triglycerides in normal rat at a dose of 1 mg/kg; format: functional, organism-based; design: dose 1 mg/kg; method in brief: as §3
Rattus norvegicus [37] = assay: Hypolipidemic activity was determined by measuring the % serum triglycerides in normal rat at a dose of 10 mg/kg; format: functional, organism-based; design: dose 10 mg/kg; method in brief: as §3
Staphylococcus aureus = assay: Antibacterial activity against Staphylococcus aureus 10B; format: functional
Method in brief: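 Agar dilution on DST agar with 2-fold drug dilutions. Inoculum of 10⁴ viable S. aureus 10B was taken from liquid-nitrogen stock, thawed 30 min and not subcultured. It was applied by multipoint replicator and incubated overnight at 37 °C. MIC is the lowest concentration inhibiting growth relative to control cultures.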

Rattus norvegicus [38] = assay: Hypolipidemic activity was determined by measuring the % serum HDL in normal rat at a dose of 10 mg/kg; format: functional, organism-based; design: dose 10 mg/kg; method in brief: as §3
Rattus norvegicus [39] = assay: Compound was tested for hypolipidemic activity in male rats, cholesterol was determined in serum at 100 mg/kg; format: functional; method in brief: as §1
Rattus norvegicus [40] = assay: Hypolipidemic activity was determined in male rats, and high-density lipoprotein level was determined at 100 mg/kg; format: functional; method in brief: as §1
Rattus norvegicus [41] = assay: Hypolipidemic activity was determined in male rats, and low-density lipoprotein level was determined at 100 mg/kg; format: functional; method in brief: as §1

COC1/C=C/OC2(C)Oc3c(C)c(OC(=O)C(C)(C)C)c4c(c3C2=O)C(=O)C(N2CCN(Cc3c(C)cc(C)cc3C)CC2)=C(C4=O)N(C(=O)C(C)(C)C)C(=O)/C(C)=C\C=C\C(C)C(O)C(C)C(O)C(C)C(OC(C)=O)C1C (stereo not drawn)
Activity (Rattus norvegicus [1]): -30% | Activity (Rattus norvegicus [2]): -33% | Activity (Rattus norvegicus [3]): -55% | IC50 [4]: > 100 µg/mL | Serum HDL-cholesterol (Rattus norvegicus [5]): -24% | Serum HDL-cholesterol (Rattus norvegicus [6]): -6% | Serum HDL-cholesterol (Rattus norvegicus [7]): -45% | Serum HDL-cholesterol (Rattus norvegicus [8]): 0% | Serum HDL-cholesterol (Rattus norvegicus [9]): -4% | Serum HDL-cholesterol (Rattus norvegicus [10]): -34% | Serum HDL-cholesterol (Rattus norvegicus [11]): -11% | Serum HDL-cholesterol (Rattus norvegicus [12]): -27% | Serum cholesterol (Rattus norvegicus [13]): -29% | Serum cholesterol (Rattus norvegicus [14]): -12% | Serum cholesterol (Rattus norvegicus [15]): -50% | Serum cholesterol (Rattus norvegicus [16]): -5% | Serum cholesterol (Rattus norvegicus [17]): -19% | Serum cholesterol (Rattus norvegicus [18]): -4% | Serum cholesterol (Rattus norvegicus [19]): -27% | Serum cholesterol (Rattus norvegicus [20]): -16% | Serum cholesterol (Rattus norvegicus [21]): -33% | Serum LDL-cholesterol (Rattus norvegicus [22]): -53% | Serum LDL-cholesterol (Rattus norvegicus [23]): -35% | Serum LDL-cholesterol (Rattus norvegicus [24]): -69% | Serum LDL-cholesterol (Rattus norvegicus [25]): -8% | Serum LDL-cholesterol (Rattus norvegicus [26]): -56% | Serum LDL-cholesterol (Rattus norvegicus [27]): -34% | Serum LDL-cholesterol (Rattus norvegicus [28]): -51% | Serum triglyceride (Rattus norvegicus [29]): 14% | Serum triglyceride (Rattus norvegicus [30]): -22% | Serum LDL-cholesterol (Rattus norvegicus [31]): -68% | Serum triglyceride (Rattus norvegicus [32]): -32% | Serum triglyceride (Rattus norvegicus [33]): -11% | Serum triglyceride (Rattus norvegicus [34]): -47% | Serum LDL-cholesterol (Rattus norvegicus [35]): -26% | Serum triglyceride (Rattus norvegicus [36]): 14% | Serum triglyceride (Rattus norvegicus [37]): -17% | MIC (Staphylococcus aureus): 64 µg/mL (≈ 59.2 µM) | Serum HDL-cholesterol (Rattus norvegicus [38]): -21%

CO[C@H]1/C=C/O[C@@]2(C)Oc3c(C)c(O)c4c(O)c(c(/C=N/N5CCN(C)CC5)c(O)c4c3C2=O)NC(=O)/C(C)=C\C=C\[C@H](C)[C@H](O)[C@@H](C)[C@@H](O)[C@@H](C)[C@H](OC(C)=O)[C@@H]1C [RIFAMPIN]
Activity (Rattus norvegicus [39]): -30% | Activity (Rattus norvegicus [40]): -27% | Activity (Rattus norvegicus [41]): -31% | MIC (Staphylococcus aureus): 0.003 µg/mL (≈ 0.00365 µM)
